Calb FLC: C. albicans growth modulation with fluconazole | C. albicans CaCi-2 (fluconazole-resistant clinical isolate) + fluconazole, Alamar Blue growth, 48 h | growth inhibition, % (concentration not given with the values) | actives 0.57% (n = 300,000) | AID 1979;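 active = growth inhibition above about 58% in most replicates, limit read from the data, passing the limit was not always enough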;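 note: all wells also contain fluconazole at 8 µg/ml as a sub-toxic cotreatment; 0% = median of DMSO wells and 100% = median of geldanamycin control wells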
Lmaj promast: inhibitors of Leishmania major promastigote growth; Leishmania major promastigotes, resazurin fluorescence viability; inhibition, % at 10 µM; actives 9% (n = 200,000); AID 1063; in the data active = inhibition above about 50%;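 note: promastigotes grown with compound for 44 hours at 28 °C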
NALP1 inh: NALP1 inhibition; S. cerevisiae NALP1/ASC/caspase-1 growth, X-gal OD620, 72 h; actives 0.61% (n = 280,000); inhibition, % at 10 µM; AID 2071; in the data active = inhibition mostly above about 24%, no sharp cut-off; inactive = mostly below about 32%
NLRP3 yeast inh: inhibitors of NALP3 inflammasome in yeast | Yeast reconstituted NLRP3/ASC/caspase-1, beta-gal luminescence, 24 h | inhibition, % at 10 µM | actives 0.39% (n = 330,000);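 active = inhibition of 50% or more; inactive = inhibition below 50%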;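 note: plate controls were induced DMSO wells for no effect and uninduced yeast grown without galactose for full effect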
T cruzi repl: T. cruzi replication inhibition. T. cruzi beta-gal in NIH3T3, luminescence, 90 h. inhibition, % (concentration not given with the values). actives 1.4% (n = 300,000). AID 1885;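 active = mean inhibition across valid replicates above about 55%, limit read from the data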;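 note: signal also drops with host cell toxicity which is not excluded here; 0% = plate median of DMSO wells and 100% = zero luminescence signal; higher percent means less beta-gal luminescence so fewer parasites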
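System – NIH/3T3 host cells with β-galactosidase reporter T. cruzi · Doses – single 50 nL compound addition per well in DMSO · Reagent – 5000 T. cruzi trypomastigotes/well · Medium – Low-serum DMEM with 2% FBS · Timing – ≥90 h infection period, 3 h prior cell attachment · Evaluation – parasite load inhibition, % · Technique – GalScreen luminescence, 60 min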
PolyA inh: inhibitors of polyadenylation in S. cerevisiae; S. cerevisiae SKY197-pL101 polyadenylation reporter, beta-gal luminescence; efflux-impaired pdr1/pdr3 knockout yeast; score 100 = 6 SD above DMSO; activity score, % at 12 µM; actives 0.02% (n = 300,000); AID 1875;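 active = lowest replicate activity score at least 50, where 100 means six control SD above control mean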;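 note: yeast exposed to compound for 9 h at 30 °C; higher score means more reporter readthrough which indicates perturbed polyadenylation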
Starred values were filed as active, the others as inactive; . = not tested or not shown. Only a selection was taken, and hits are over-represented in it overall.

SMILES | Calb FLC | Lmaj promast | NALP1 inh | NLRP3 yeast inh | T cruzi repl | PolyA inh
O=C(CN1CCN(c2cccc(C(F)(F)F)c2)CC1)Nc1cccc(C(F)(F)F)c1 | -4.4 | -1.5 | -0.4 | 8.0 | -3.2 | 15.9
CCSc1nc2c(c(=O)n(C)c(=O)n2C)n1Cc1ccc(Cl)cc1 | -3.2 | 4.3 | . | 4.0 | 2.9 | -22.7
CCOC(=O)C1(CC2CC2)CCN(Cc2ccc(C(=O)OC)cc2)CC1 | -12.7 | 92.2* | 10.8 | 13.1 | 9.1 | -5.4
Cc1noc(C)c1CSc1nc2sc(C)c(C)c2c(=O)n1-c1ccccc1 | 0.6 | 3.1 | 3.1 | -6.6 | 59.5* | -24.2
Cc1[nH]n(C(N)=S)c(=O)c1N=Nc1ccc(S(=O)(=O)N2CCCCCC2)cc1 | 103.5* | 14.0 | -1.2 | 28.7 | -0.9 | -20.5
O=C1C2C3C=CC(C3=C(c3ccccc3)c3ccccc3)C2C(=O)N1CCO (stereo unspecified) | 13.9 | 97.6* | 17.8 | 5.7 | 7.7 | -2.3
Cc1[nH]c2ccccc2c1/C=N/Nc1ccc([N+](=O)[O-])cc1S(=O)(=O)Nc1ccc(Cl)cc1 | 27.8 | 94.8* | 16.2 | -6.4 | 1.5 | 3.0
COC(=O)CC(NC(=O)c1ccc(C)cc1)c1ccccc1 (stereo unspecified) | -5.2 | 1.0 | 33.5 | 7.9 | -0.5 | -0.4
COc1cccc(CNC(=O)Cn2cc([N+](=O)[O-])cn2)c1 | 1.2 | . | 2.9 | -1.6 | -5.8 | 2.4
Cc1ccc2c(Cl)c(C)c(N3CCCCC3)nc2n1 | 19.9 | 18.4 | 46.0* | 25.4 | 11.4 | -17.9
CCC(C)(C)NC(=O)CN(C(=O)c1snc(C(N)=O)c1N)c1ccc2c(c1)OCCO2 | 7.0 | 13.4 | -1.7 | 16.2 | -14.0 | -13.4
CC(NC(=O)CCc1nnc(CCCc2ccccc2)o1)c1ccccc1 (stereo unspecified) | -16.8 | 76.3* | 14.9 | 7.1 | 39.0 | -11.7
O=C(CNC(=O)c1ccco1)NCC(c1ccco1)N1CCCCC1 (stereo unspecified) | . | . | . | 7.6 | . | .
O=C(c1ccc(-c2ccccc2)c(F)c1)C1CCCN(CCCn2cccn2)C1 (stereo unspecified) | 0.1 | . | . | 26.3 | 44.9 | 9.8
Cc1cc(C(=O)NCCCC(=O)O)c(C)o1 | -8.4 | 2.8 | -2.7 | -5.3 | -0.2 | 0.3
O=C(CN1CCOCC1)N1N=C(c2cccs2)CC1c1cccs1 (stereo unspecified) | 25.3 | -5.7 | -6.4 | 9.5 | 4.7 | 0.5
COc1ccc2c(c1)c1nnc(SCC(=O)N3C(C)CCCC3C)nc1n2C (stereo unspecified) | 4.9 | 78.1* | 1.2 | 13.7 | 26.8 | -14.9
CCN(CC)c1ccc(NC(=O)c2ccccc2F)cc1S(=O)(=O)Nc1ccccc1OC | 5.4 | 99.9* | 25.5 | 0.5 | 44.2 | 11.2
Cn1cc(SCC(=O)Nc2nc3ccccc3s2)c2ccccc21 | -7.4 | -2.5 | 41.2 | 8.5 | -1.4 | -3.0
O=C(NCCc1ccccc1)c1nccc2ccccc12 | -10.6 | . | . | 14.8 | -3.3 | 11.8
Cc1cccc(OCCOC(=O)Nc2ccccc2)c1 | 1.8 | -7.8 | 34.3 | 24.1 | -13.5 | -19.5
COc1cccc(/C=C/C(=O)c2cccc([N+](=O)[O-])c2)c1OC | 18.1 | 100.1* | 3.6 | -3.9 | -8.7 | -2.9
Cc1cc(C)cc(N(CC(=O)Nc2ccccc2)C2=NC3CS(=O)(=O)CC3S2)c1 (stereo unspecified) | 1.3 | 64.4* | 5.2 | 4.1 | 14.3 | -6.0
COc1ccccc1N1CCN(C(CNS(=O)(=O)c2cc(F)ccc2F)c2cccnc2)CC1 (stereo unspecified) | -2.4 | 90.0* | 21.3 | 5.0 | 64.7* | 18.4
Cc1cc(NC(=O)Cc2ccccc2)c2ccccc2n1 | -1.3 | 2.9 | 10.8 | 14.5 | 21.3 | -1.0
CCn1c(SCC(=O)Nc2cc3oc4ccccc4c3cc2OC)nnc1-c1cccs1 | 3.4 | 65.9* | -0.6 | 9.1 | 26.0 | -20.0
CC(C)Sc1nnc(NC(=O)CCc2ccccc2)s1 | -5.0 | -2.7 | 5.0 | 10.3 | 11.1 | -3.5
O=C(C1CCCO1)N1CCN(C(c2ccccc2)c2ccccc2)CC1 (stereo unspecified) | 3.1 | 96.4* | -0.5 | 2.6 | -10.9 | -14.5
COc1ccc(NS(=O)(=O)c2ccc(N3CCCC3)c(NC(=S)Nc3cccc(C)c3C)c2)cc1 | 32.3 | 57.9* | . | 3.7 | -0.1 | 10.8

Assay outcomes from PubChem.
